In PMC6358549 (Molecular Metabolism, 2018):
Read-outs that look alike come from different tables or passages of the source. One block for each substance: values may come before it. No end group written: not given here.

Experiments:
[1] = system: rat GIPR; conditions: cited from earlier work
[2] = system: healthy human volunteers; conditions: cited from earlier work
[3] = system: DIO mice; experiment: body weight change on chronic treatment of DIO mice; format: in vivo, mouse
[4] = general statement in the discussion, no reference given; cited from earlier work
[5] = target: T1, hGIPR (Homo sapiens, UniProt P48546); experiment: cAMP-response-element luciferase reporter gene assay, agonism at human GIPR; format: cell-based; conditions: Figure 5B
T1 sequence (P48546 22-466): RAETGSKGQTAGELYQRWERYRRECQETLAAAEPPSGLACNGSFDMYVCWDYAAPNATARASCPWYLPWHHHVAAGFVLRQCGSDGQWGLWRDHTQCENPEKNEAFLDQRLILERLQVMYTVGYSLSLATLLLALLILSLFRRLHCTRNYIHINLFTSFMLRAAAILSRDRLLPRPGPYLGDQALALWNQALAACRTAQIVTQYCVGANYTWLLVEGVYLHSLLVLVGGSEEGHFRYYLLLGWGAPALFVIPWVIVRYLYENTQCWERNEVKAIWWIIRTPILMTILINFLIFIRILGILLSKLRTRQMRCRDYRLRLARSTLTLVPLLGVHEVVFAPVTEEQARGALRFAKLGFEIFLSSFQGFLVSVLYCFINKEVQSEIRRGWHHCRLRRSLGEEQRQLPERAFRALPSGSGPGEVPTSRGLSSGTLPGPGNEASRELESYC

[6] = target: T2, mGIPR (Mus musculus, UniProt Q0P543); experiment: cAMP-response-element luciferase reporter gene assay, agonism at mouse GIPR; format: cell-based; conditions: Figure 5D
T2 sequence (Q0P543 19-460): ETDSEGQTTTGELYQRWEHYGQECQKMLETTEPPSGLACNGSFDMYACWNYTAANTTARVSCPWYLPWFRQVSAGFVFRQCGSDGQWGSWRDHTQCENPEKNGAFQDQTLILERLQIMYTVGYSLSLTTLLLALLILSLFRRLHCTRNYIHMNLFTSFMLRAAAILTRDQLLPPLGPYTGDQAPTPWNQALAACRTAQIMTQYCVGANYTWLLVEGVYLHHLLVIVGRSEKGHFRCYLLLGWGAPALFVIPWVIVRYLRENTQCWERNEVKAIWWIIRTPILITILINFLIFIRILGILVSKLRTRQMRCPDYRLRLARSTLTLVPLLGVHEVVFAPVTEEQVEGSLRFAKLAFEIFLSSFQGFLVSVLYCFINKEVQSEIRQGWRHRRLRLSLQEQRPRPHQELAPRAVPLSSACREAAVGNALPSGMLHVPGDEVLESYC

[7] = target: T1, hGIPR; experiment: luciferase reporter gene assay, antagonism at human GIPR; format: cell-based; conditions: co-incubated with native GIP at its EC50; 1% ovalbumin; Figure 5A
Outline: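 HEK293 or BHK cells overexpressing the human receptor with a CRE-linked firefly luciferase reporter were serum-deprived for 16 h. They were then incubated 5 h at 37 °C, 5% CO2 with native GIP at constant concentration plus serial dilutions of test compound. Luminescence was read after adding luciferase substrate. Each concentration was run in duplicate, and potency was fitted per experiment by non-linear three-parameter regression.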

[8] = target: T3, mouse GLP-1R (Mus musculus, UniProt O35659); experiment: luciferase reporter gene assay, antagonism at mouse GLP-1R; format: cell-based; conditions: native hormone at EC90; Figure 5E
T3 sequence (O35659 22-463): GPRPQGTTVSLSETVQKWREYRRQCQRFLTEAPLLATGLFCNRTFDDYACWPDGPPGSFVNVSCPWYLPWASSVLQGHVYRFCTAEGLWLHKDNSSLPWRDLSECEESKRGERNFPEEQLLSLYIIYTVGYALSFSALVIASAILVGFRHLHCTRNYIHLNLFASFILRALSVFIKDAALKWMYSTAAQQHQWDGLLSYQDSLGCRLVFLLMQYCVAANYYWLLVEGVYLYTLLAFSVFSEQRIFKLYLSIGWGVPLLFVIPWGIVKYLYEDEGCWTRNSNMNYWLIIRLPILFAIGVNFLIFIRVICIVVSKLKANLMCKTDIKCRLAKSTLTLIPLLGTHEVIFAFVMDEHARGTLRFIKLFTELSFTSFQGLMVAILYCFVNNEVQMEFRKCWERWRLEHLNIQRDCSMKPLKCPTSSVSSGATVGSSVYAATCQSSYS

[9] = target: mouse glucagon receptor (GcgR) (Mus musculus, UniProt Q61606); experiment: luciferase reporter gene assay, antagonism at mouse glucagon receptor; format: cell-based; conditions: native hormone at EC90; Figure 5
Sequence of mouse glucagon receptor (GcgR) (Q61606 27-485): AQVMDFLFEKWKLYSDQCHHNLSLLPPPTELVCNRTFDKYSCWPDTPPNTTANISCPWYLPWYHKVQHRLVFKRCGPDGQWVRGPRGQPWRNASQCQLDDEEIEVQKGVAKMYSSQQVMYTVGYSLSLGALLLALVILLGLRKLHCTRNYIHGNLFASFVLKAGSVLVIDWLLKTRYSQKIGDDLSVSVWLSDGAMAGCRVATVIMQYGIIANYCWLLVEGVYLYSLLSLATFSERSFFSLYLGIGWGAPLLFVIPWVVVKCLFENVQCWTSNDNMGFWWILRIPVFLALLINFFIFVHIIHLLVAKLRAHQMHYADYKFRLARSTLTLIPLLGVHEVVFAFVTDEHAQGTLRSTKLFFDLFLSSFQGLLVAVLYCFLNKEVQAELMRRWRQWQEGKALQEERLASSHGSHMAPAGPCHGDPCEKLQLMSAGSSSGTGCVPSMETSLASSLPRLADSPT

[10] = aqueous solubility and aggregation; format: physicochemical; conditions: statement in the discussion, method not given

Substance: hGIP (3–30)-NH2: peptide-based GIPR antagonist from the literature (EGTFISDYSIAMDKIHQQDFVNWLLAQK-NH2; UniProt P09681 54-81, looked up, fragment)
affinity for the rat GIPR relative to hGIPR [1]: substantially reduced affinity
insulinotropic response to GIP co-infusion [2]: blocked a majority of the insulinotropic response

Substance: liraglutide [reference compound]
body weight lowered by ([3]; daily sc liraglutide 10 nmol/kg, Figure 5H): 10.9%

Substance: Native, full-length GIP: native, full-length GIP
aggregation in liquid formulations [4]: prone to aggregation
aqueous solubility [4]: limited aqueous solubility

hGIPR antagonism [7]: potent antagonism
aqueous solubility [10]: sufficient aqueous solubility
Substance: hGIP(5–42) N^αAc K10[γEγE-C16] Arg18 [acyl GIPR antagonist]
partial agonism at hGIPR [5]: did not exhibit any degree of partial agonism
partial agonism at mGIPR [6]: did not exhibit any degree of partial agonism
cross-reactive antagonism to mouse GLP-1R [8]: did not demonstrate any cross-reactive antagonism
cross-reactive antagonism to mouse glucagon receptor (GcgR) [9]: did not demonstrate any cross-reactive antagonism
change in body weight relative to vehicle controls ([3]; daily sc 300 nmol/kg or 1 μmol/kg for ten days, N = 8): did not cause any measurable change in body weight
